The text below walks through data of ChEMBL document CHEMBL3600302, “A Ligand-Based Drug Design. Discovery of 4-Trifluoromethyl-7,8-pyranocoumarin as a Selective Inhibitor of Human Cytochrome P450 1A2” (J Med Chem, 2015).

For orientation: Ki means the equilibrium dissociation constant of an inhibitor or competing ligand from its target. What is called inhibition is the change of the read-out against control, counted positive when it falls. A high value points to strong suppression.

SMILES strings stand for the structures. Where only a bound is given, the exact number is not on record here.

The target in data set [1] is T1, Cytochrome P450 1A1 (Homo sapiens, UniProt P04798).
T1 sequence (P04798 whole entry): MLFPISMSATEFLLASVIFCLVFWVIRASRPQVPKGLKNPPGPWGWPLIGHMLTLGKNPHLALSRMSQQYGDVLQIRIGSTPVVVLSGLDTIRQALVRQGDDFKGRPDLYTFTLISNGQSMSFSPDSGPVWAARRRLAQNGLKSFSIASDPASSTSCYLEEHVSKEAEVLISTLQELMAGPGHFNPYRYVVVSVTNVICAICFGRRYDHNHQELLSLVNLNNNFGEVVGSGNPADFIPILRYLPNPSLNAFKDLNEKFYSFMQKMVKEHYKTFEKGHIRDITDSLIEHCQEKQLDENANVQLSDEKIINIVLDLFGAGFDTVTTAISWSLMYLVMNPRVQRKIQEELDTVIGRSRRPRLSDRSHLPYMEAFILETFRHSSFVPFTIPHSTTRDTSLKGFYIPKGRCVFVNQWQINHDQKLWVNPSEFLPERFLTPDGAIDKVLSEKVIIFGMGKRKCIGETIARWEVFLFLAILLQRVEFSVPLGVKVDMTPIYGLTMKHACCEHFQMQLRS
Put plainly: Inhibition of human microsomal CYP1A1-dependent ethoxyresorufin-O-deethylase activity at 10 nM preincubated for 5 mins followed by NADPH regenerating solution and substrate addition measured over 6 mins by spectrofluorimetric analysis. The following applies: 0.1 h, 0.01 µM. A digest of the protocol:
(§1)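 Microsomal P450 in 0.1 M potassium phosphate pH 7.6 with MgCl2 and 10 nM inhibitor in DMSO, 2 mL final. Preincubated 5 min at 37 °C either with NADPH-regenerating solution, or without it, with NADPH then added at start. Reaction started with ethoxyresorufin (final 5 µM). Resorufin formation followed 6 min at 37 °C.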

A further data set concerns the target T2, Cytochrome P450 1B1 (Homo sapiens, UniProt Q16678).
T2 sequence (Q16678 whole entry): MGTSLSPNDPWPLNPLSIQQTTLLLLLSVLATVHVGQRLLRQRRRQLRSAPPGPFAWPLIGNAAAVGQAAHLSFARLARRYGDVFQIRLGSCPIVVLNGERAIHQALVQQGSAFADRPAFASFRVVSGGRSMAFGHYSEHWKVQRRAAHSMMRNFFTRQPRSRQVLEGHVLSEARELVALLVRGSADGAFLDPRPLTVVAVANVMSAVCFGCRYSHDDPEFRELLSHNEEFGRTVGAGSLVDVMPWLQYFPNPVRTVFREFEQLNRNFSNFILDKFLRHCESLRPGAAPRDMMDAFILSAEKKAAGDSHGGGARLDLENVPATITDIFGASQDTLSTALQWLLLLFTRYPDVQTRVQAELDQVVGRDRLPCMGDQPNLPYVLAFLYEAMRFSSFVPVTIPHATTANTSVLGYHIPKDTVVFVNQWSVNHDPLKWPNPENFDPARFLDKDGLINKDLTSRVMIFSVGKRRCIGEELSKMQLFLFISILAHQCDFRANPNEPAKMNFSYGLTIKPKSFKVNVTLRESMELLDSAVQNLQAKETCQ
Put plainly: Inhibition of human microsomal CYP1B1-dependent ethoxyresorufin-O-deethylase activity at 10 nM measured over 6 mins by spectrofluorimetric analysis in absence of NADPH regenerating solution. As to conditions: 0.1 h, 0.01 µM; call rule not given here. The gist of the method: as §1

Data set [2] is filed under the species Homo sapiens. Put plainly: Selectivity ratio of Ki for human microsomal CYP1A1 to Ki for human microsomal CYP1A2. The gist of the method: (§2)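 Microsomal P450 (final 5 nM) in 0.1 M potassium phosphate pH 7.6 with MgCl2 at 37 °C. Substrate final 5 µM: ethoxyresorufin for 1A1/1B1, methoxyresorufin for 1A2. […] Ki was taken as the x-intercept of Dixon plots (1/v0 vs [I]). Mean ± SD of three independent experiments. Selectivity ratios are ratios of these Ki.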

The target of data set [3] is T1, Cytochrome P450 1A1. Kind of data set: Inhibition of human microsomal CYP1A1-dependent ethoxyresorufin-O-deethylase activity by spectrofluorimetric analysis in presence of NADPH regenerating solution. The gist of the method: as §2
In data set [4] the target is T3, Cytochrome P450 1A2 (Homo sapiens, UniProt P05177).
T3 sequence (P05177 whole entry): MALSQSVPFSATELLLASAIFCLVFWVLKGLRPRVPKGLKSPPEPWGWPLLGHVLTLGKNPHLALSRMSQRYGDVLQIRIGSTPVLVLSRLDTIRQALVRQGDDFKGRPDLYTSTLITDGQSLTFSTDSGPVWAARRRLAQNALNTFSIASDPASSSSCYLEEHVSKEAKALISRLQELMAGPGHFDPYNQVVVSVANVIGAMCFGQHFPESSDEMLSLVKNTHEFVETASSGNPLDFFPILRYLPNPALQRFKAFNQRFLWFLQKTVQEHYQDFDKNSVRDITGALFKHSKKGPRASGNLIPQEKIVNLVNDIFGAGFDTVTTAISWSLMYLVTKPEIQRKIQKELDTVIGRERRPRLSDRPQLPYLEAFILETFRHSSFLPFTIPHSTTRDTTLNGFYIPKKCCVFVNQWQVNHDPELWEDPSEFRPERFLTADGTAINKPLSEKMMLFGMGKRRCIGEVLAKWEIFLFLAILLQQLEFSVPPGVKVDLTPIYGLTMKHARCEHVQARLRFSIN
Put plainly: Inhibition of human microsomal CYP1A2-dependent methoxyresorufin-O-demethylase activity by spectrofluorimetric analysis in presence of NADPH regenerating solution. The gist of the method: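 Microsomal P450 (final 5 nM) in 0.1 M potassium phosphate pH 7.6 with MgCl2 at 37 °C. Substrate final 5 µM: ethoxyresorufin for 1A1/1B1, methoxyresorufin for 1A2. Ki was taken as the x-intercept of Dixon plots (1/v0 vs [I]). Mean ± SD of three independent experiments. Selectivity ratios are ratios of these Ki.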

The species named for data set [5] is Homo sapiens. Kind of data set: Selectivity ratio of Ki for human microsomal CYP1B1 to Ki for human microsomal CYP1A2. A digest of the protocol:
as §2

The target in data set [6] is T1, Cytochrome P450 1A1. Kind of data set: Inhibition of human microsomal CYP1A1-dependent ethoxyresorufin-O-deethylase activity at 10 nM measured over 6 mins by spectrofluorimetric analysis in absence of NADPH regenerating solution. As to conditions: 0.1 h, 0.01 µM. The gist of the method:
as §1

The target in data set [7] is T3, Cytochrome P450 1A2. Put plainly: Inhibition of human microsomal CYP1A2-dependent methoxyresorufin-O-demethylase activity measured over 6 mins by spectrofluorimetric analysis. The following applies: 0.1 h. A digest of the protocol: as §2
For a further data set, the target named is T4, CYP1A2 (Homo sapiens, UniProt P05177).
T4 sequence (P05177 whole entry): T3 sequence (P05177 whole entry)
Put plainly: Inhibition of human microsomal CYP1A2-dependent methoxyresorufin-O-demethylase activity at 10 nM preincubated for 5 mins followed by NADPH regenerating solution and substrate addition measured over 6 mins by spectrofluorimetric analysis relative to control. The following applies: human microsomal CYP1A2, probe methoxyresorufin (O-demethylation).

Turning to `Cc1cc2c(ccc3c(=O)cc(-c4ccccc4)oc32)o1`, the “inhibition (INH)” value against Cytochrome P450 1A1 [1] is listed as “Not Active”; at Cytochrome P450 1B1, “Not Active”; on Cytochrome P450 1A1 [6], “Not Active”; against Cytochrome P450 1A2 [7], “Dose-dependent effect”. Besides, the Ratio Ki in the data set listed under Homo sapiens [2] turned out to be 14; in the data set listed under Homo sapiens [5] it was 6. The figures for the Ki at Cytochrome P450 1A1 [3] and at Cytochrome P450 1A2 [4] were 430 nM and 30 nM, respectively. At CYP1A2, this compound gave an inhibition at 0.1 h, 0.01 µM greater than 90%.
